Legend:
[1] = target: Muscarinic acetylcholine receptor; test: (§1) Agonist activity at muscarinic acetylcholine receptor in isolated guinea pig ileum.; assay type: functional, tissue-based, Cavia porcellus
Method in brief: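 Isolated ileum in Tyrode solution. Cumulative-free sequential agonist dose-response curves, 30-s contact time per dose. Contraction read out; EC50 derived from the curves. Efficacy expressed as percent of maximal contraction relative to the full agonist acetylcholine.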

[2] = target: Muscarinic acetylcholine receptor M3 (Cavia porcellus) (UniProt Q8VH26); test: Antagonist activity at muscarinic acetylcholine receptor in isolated guinea pig ileum.; assay type: functional, tissue-based
Method in brief: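 Isolated guinea pig ileum in tyrode solution; agonist dose-response curves built sequentially with 30-s contact time. Antagonist added to the tyrode 5 min before agonist responses were retested. K_B from regression analysis using at least four points, n = 4-8 per point.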

[3] = target: Muscarinic acetylcholine receptor; test: In Vitro binding affinity to the muscarinic acetylcholine receptor site in rat brain by using [3H]QNB as the radioligand.; assay type: tissue-based
[4] = target: Muscarinic acetylcholine receptor (Rattus norvegicus) (UniProt P08482+P08483+P08485+P08911+P10980)
[5] = target: Muscarinic acetylcholine receptor; test: In vitro binding affinity to muscarinic acetylcholine receptor site in rat brain assayed using [3H]oxotremorine-M as the radioligand.; assay type: tissue-based
[6] = target: Muscarinic acetylcholine receptor; test: as §1; assay type: functional, tissue-based, Cavia porcellus; remark: listed apart in the source
[7] = target: Muscarinic acetylcholine receptor (Cavia porcellus); test: Antagonist activity at muscarinic acetylcholine receptor in isolated guinea pig ileum.
[8] = target: Muscarinic acetylcholine receptor (Cavia porcellus); test: Antagonistic activity at muscarinic acetylcholine receptor in isolated guinea pig ileum.

Sequence of Muscarinic acetylcholine receptor M3 (Cavia porcellus) (Q8VH26 1-587): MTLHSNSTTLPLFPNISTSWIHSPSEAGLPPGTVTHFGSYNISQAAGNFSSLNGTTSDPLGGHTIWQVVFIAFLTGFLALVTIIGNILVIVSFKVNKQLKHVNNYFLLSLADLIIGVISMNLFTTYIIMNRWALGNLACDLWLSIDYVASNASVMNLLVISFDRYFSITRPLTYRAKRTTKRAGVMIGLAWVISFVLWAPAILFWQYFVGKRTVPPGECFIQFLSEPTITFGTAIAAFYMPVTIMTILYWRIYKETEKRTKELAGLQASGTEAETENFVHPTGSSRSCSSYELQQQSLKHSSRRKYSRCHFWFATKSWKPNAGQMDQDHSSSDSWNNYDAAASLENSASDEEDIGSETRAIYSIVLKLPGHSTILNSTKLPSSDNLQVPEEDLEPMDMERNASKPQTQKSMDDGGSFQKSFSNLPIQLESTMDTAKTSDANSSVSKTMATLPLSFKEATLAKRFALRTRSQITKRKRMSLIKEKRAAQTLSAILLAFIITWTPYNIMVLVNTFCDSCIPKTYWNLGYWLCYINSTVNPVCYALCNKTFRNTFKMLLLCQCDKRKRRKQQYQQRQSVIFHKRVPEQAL

| Structure (SMILES) | Kb [2] | IC50 [3] | Muscarinic agonist index [4] | IC50 [5] | EC50 [6] | Kb [7] | Kb [8] | EC50 [1] |
| --- | --- | --- | --- | --- | --- | --- | --- | --- |
| CCCCc1noc(C2CN3CCC2CC3)n1 (configuration not stated) | 70 nM | 1500 nM | 4 | 58.5 nM |  |  |  | > 30000 nM |
| CCCCc1noc(C2=CC(C)CNC2)n1 (configuration not stated) |  | 64300 nM | 15 | 685 nM | > 30000 nM |  |  |  |
| CC(C)c1noc(C2=CCCN(C)C2)n1.O=C(O)C(=O)O | 200 nM | 15800 nM | 14 | 182 nM | > 30000 nM |  |  |  |
| CCCCc1noc(C2=CCCNC2)n1 |  | 25300 nM | 339 | 12.1 nM | 320 nM |  |  |  |
| CN1CCC=C(c2nc(C(C)(C)C)no2)C1.O=C(O)C(=O)O | 200 nM | 9000 nM | 5 | 286 nM | > 30000 nM |  |  |  |
| CN1CCC=C(c2nc(C3CCCCCC3)no2)C1.O=C(O)C(=O)O | 160 nM | 16000 nM | < 3 | > 850 nM | > 30000 nM |  |  |  |
| CCCc1nc(C2=CCCN(C)C2)no1.O=C(O)C(=O)O | 3380 nM | 88000 nM | 80 | 681 nM | > 30000 nM |  |  |  |
| Cc1nc(C2=CCCN(C)C2)no1.O=C(O)C(=O)O |  | 401000 nM | 68 | 955 nM | > 30000 nM | 8000 nM |  |  |
| CN1CCC=C(c2nc(C3CC3)no2)C1.O=C(O)C(=O)O | 150 nM | 6800 nM | 14 | 78 nM | > 30000 nM |  |  |  |
| CCCCc1noc(C2=CCC(C)N(C)C2)n1 (configuration not stated) | 130 nM | 10200 nM | 11 | 145 nM | > 30000 nM |  |  |  |
| CN1CCC=C(c2nc(C3CCC3)no2)C1.O=C(O)C(=O)O |  | 12900 nM | 11 | 191 nM |  |  | 650 nM | > 30000 nM |
| CCc1nc(C2=CCCN(C)C2)no1.O=C(O)C(=O)O |  | 156000 nM | 26 | 954 nM | > 30000 nM | 5750 nM |  |  |
| CN1CCC=C(c2nc(CC3CC3)no2)C1.O=C(O)C(=O)O |  | 11300 nM | 235 | 7.8 nM | 1000 nM |  |  |  |
| CN1CCC=C(c2nc(C3CCCC3)no2)C1.O=C(O)C(=O)O | 1550 nM | 10800 nM | 15 | 102 nM | > 30000 nM |  |  |  |
| CCCCc1noc(C2=CCC3CCC2N3C)n1 (configuration not stated) | 220 nM | 8900 nM | 8 | 181 nM | > 30000 nM |  |  |  |
| Cc1noc(C2=CCCN(C)C2)n1.O=C(O)C(=O)O |  | 41000 nM | 540 | 12.3 nM | 32 nM |  |  |  |
| CCCCc1noc(C2=CCCN(CC)C2)n1 | 700 nM | 20600 nM | 39 | 86.2 nM | > 30000 nM |  |  |  |

Now from value to compound, other results behind:

| Kb [2] | IC50 [3] | Muscarinic agonist index [4] | IC50 [5] | EC50 [6] | Kb [7] | Kb [8] | Structure (SMILES) | EC50 [1] |
| --- | --- | --- | --- | --- | --- | --- | --- | --- |
|  | 17400 nM | 447 | 6.3 nM | 100 nM |  |  | CCCc1noc(C2=CCCN(C)C2)n1.O=C(O)C(=O)O |  |
|  | 11000 nM | 30 | 59.9 nM | 1460 nM |  |  | CCCCCCCCc1noc(C2=CCCN(C)C2)n1.O=C(O)C(=O)O |  |
|  | 66900 nM | 249 | 43.5 nM | 420 nM |  |  | COCc1noc(C2=CCCN(C)C2)n1.O=C(O)C(=O)O |  |
|  | 15800 nM | 181 | 14.1 nM | 150 nM |  |  | CCCCc1noc(C2=CCCN(C)C2)n1.O=C(O)C(=O)O |  |
|  | 42800 nM | 65 | 107 nM | 1280 nM |  |  | CCOCCc1noc(C2=CCCN(C)C2)n1.O=C(O)C(=O)O |  |
|  | 6700 nM | 29 | 36.9 nM | 620 nM |  |  | CCCCCc1noc(C2=CCCN(C)C2)n1.O=C(O)C(=O)O |  |
|  | 41500 nM | 47 | 144 nM | 720 nM |  |  | COCCc1noc(C2=CCCN(C)C2)n1.O=C(O)C(=O)O |  |
|  | 35300 nM | 520 | 11 nM | 200 nM |  |  | CCc1noc(C2=CCCN(C)C2)n1.O=C(O)C(=O)O |  |
|  | 9100 nM | 52 | 28.3 nM | 130 nM |  |  | CCCCCCCc1noc(C2=CCCN(C)C2)n1.O=C(O)C(=O)O |  |
